Assay results: ChEMBL document CHEMBL4411319, “Discovery of Macrocyclic Inhibitors of Apurinic/Apyrimidinic Endonuclease 1” (J Med Chem, 2019)

How the values were obtained:
[1] = molecular target: T1, DNA repair nuclease/redox regulator APEX1 (Homo sapiens, UniProt P27695); test: Inhibition of full length human APE1 assessed as reduction in endonuclease activity by measuring DNA cleavage of abasic sites using 6-FAM labelled two annealed oligonucleotides as AP site mimic substrate by fluorescence-based assay
Method in brief: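 Purified full-length APE1 (0.25-1.25 nM) added at once to 50 nM annealed duplex: 5'-6-FAM-labelled AP-site-mimic strand paired with a quencher-labelled strand. Buffer 50 mM Tris, 1 mM MgCl2, 50 mM NaCl, pH 7.5. Compound in triplicate, 10-point 1:2 dilution from 100 μM. Fluorescence from cleavage read kinetically at five 1-min intervals. Reaction rate compared with DMSO vehicle.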

[2] = Cytotoxicity against human Pa02C cells after 48 hrs by Alamar Blue-based assay; format: functional, cell-based
Method in brief: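 Patient-derived pancreatic Pa02c cells, low passage, kept in DMEM with 10% FBS. Plated at 2000 cells/well on poly-D-lysine-coated plates and grown overnight at 37 °C, 5% CO2. Dosed in 5% FBS DMEM from 100 μM, 1:2 serial dilution, 5 points, with DMSO vehicle and drug-background wells. Grown 48 h, then fresh medium with 10% Alamar Blue for 4 h and fluorescence read. Background subtracted, normalized to media alone, mean with standard error.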

[3] = molecular target: T1, DNA repair nuclease/redox regulator APEX1; test: Inhibition of APE1 in human ST8814 cells assessed as effect on MMS-induced DNA damage by measuring tail DNA level at 100 uM after 1 hr in presence of MMS by comet assay; format: cell-based; parameters: scale not given: the % may be the effect or the level left
Method in brief: (§1)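 Malignant peripheral nerve sheath tumor ST8814 cells seeded at 130,000/well in DMEM + 10% FBS and grown overnight. Treated 1 h at 37 °C in Opti-MEM with compound (100 μM or EC30) alone or with 1.0 mM MMS. Trypsinized, then alkaline comet assay: lysis 60 min, unwinding at pH 13 for 20 min, electrophoresis at 1 V/cm for 30 min, SYBR Gold stain. Percent tail DNA averaged over 20 comets; two independent experiments.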

[4] = Induction of DNA damage in human ST8814 cells measuring tail DNA level at 100 uM after 1 hr in presence of MMS by comet assay (reference value: 16%); format: functional; method in brief: as §1

T1 sequence (P27695 whole entry): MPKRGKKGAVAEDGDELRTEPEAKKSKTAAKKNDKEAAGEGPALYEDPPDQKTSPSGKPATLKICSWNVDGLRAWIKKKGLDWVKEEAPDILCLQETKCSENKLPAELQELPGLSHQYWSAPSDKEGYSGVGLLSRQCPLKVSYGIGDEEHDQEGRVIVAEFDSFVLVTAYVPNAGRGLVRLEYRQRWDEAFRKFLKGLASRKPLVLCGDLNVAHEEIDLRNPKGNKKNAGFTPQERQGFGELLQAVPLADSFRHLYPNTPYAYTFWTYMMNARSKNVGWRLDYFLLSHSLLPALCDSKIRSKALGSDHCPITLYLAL

SMILES | IC50 [1] [µM] | inhibition [1] | EC50 [2] [µM] | Activity [3] [%] | Activity [4] [%]
Cc1ccc([C@@H]2CC(=O)N[C@@H](Cc3c[nH]c4ccccc34)C(=O)N[C@@H](c3cccn3S(=O)(=O)c3ccc(C)cc3)[C@@H](C)/C=C/CC(=O)N2)cc1 | 2.5 |  | > 100 | 40 | 20
Cc1ccc(S(=O)(=O)n2cccc2[C@@H]2NC(=O)[C@H](Cc3c[nH]c4ccccc34)NC(=O)C[C@H](CCc3ccccc3)NC(=O)C/C=C/[C@@H]2C)cc1 | 2.6 |  | > 100 |  | 
Cc1ccc(S(=O)(=O)n2cccc2[C@@H]2NC(=O)[C@H](Cc3c[nH]c4ccccc34)NC(=O)C[C@@H](c3ccc(F)cc3)NC(=O)C/C=C/[C@@H]2C)cc1 | 5.7 |  | > 100 |  | 
Cc1ccc(S(=O)(=O)n2cccc2[C@@H]2NC(=O)[C@H](Cc3c[nH]c4ccccc34)NC(=O)C[C@@H](CCc3ccccc3)NC(=O)C/C=C/[C@@H]2C)cc1 | 2.7 |  | > 100 | 54 | 12
CC(=O)Nc1sc2c(c1-c1nc3ccccc3s1)CCN(C(C)C)C2 |  |  |  | 34 | 17
Cc1ccc(S(=O)(=O)n2cccc2[C@@H]2NC(=O)[C@H](Cc3c[nH]c4ccccc34)NC(=O)C[C@@H](c3ccc(C(F)(F)F)cc3)NC(=O)C/C=C/[C@@H]2C)cc1 | 1.3 |  | > 100 | 95 | 18
Cc1ccc(S(=O)(=O)n2cccc2[C@@H]2NC(=O)[C@H](Cc3c[nH]c4ccccc34)NC(=O)C[C@@H](Cc3ccc(Cl)cc3)NC(=O)C/C=C/[C@@H]2C)cc1 | 1.9 |  | > 100 |  | 
Cc1ccc(S(=O)(=O)n2cccc2[C@@H]2NC(=O)[C@H](Cc3c[nH]c4ccccc34)NC(=O)C[C@@H](c3ccc(Cl)cc3)NC(=O)C/C=C/[C@@H]2C)cc1 | 12.1 |  | > 100 |  | 
Cc1ccc(S(=O)(=O)n2cccc2[C@@H]2NC(=O)[C@H](Cc3c[nH]c4ccccc34)NC(=O)C[C@@H](c3cccc(C(F)(F)F)c3)NC(=O)C/C=C/[C@@H]2C)cc1 | 52.6 |  | 6.7 |  | 
Cc1ccc(S(=O)(=O)n2cccc2[C@@H]2NC(=O)[C@H](Cc3c[nH]c4ccccc34)NC(=O)C(Oc3ccc(C(F)(F)F)cc3)CCOC(=O)C/C=C/[C@@H]2C)cc1 (stereo partly specified) | 2.5 | Dose-dependent effect |  |  | 

Further lines, with some results ahead:

IC50 [1] [µM] | inhibition [1] | SMILES | EC50 [2] [µM] | Activity [3] [%] | Activity [4] [%]
> 100 |  | C[C@H]1/C=C/CC(=O)OCCCC(=O)N[C@@H](Cc2c[nH]c3ccccc23)C(=O)N[C@H]1c1ccccc1 | > 100 |  | 
1.8 | Dose-dependent effect | C[C@H]1/C=C/CC(=O)OCCC(Oc2ccc3c(c2)OCO3)C(=O)N[C@@H](Cc2c[nH]c3ccccc23)C(=O)N[C@H]1c1ccccc1 (stereo partly specified) |  |  | 
> 50 |  | Cc1ccc(S(=O)(=O)n2cccc2[C@@H]2NC(=O)[C@H](Cc3c[nH]c4ccccc34)NC(=O)CCCCNC(=O)C/C=C/[C@@H]2C)cc1 | > 100 |  | 
 | Dose-dependent effect | Cc1ccc(S(=O)(=O)n2cccc2[C@@H]2NC(=O)[C@H](Cc3c[nH]c4ccccc34)NC(=O)C(c3ccccc3)CCOC(=O)C/C=C/[C@@H]2C)cc1 (stereo partly specified) |  |  | 
33.2 |  | Cc1ccc(S(=O)(=O)n2cccc2[C@@H]2NC(=O)[C@H](Cc3c[nH]c4ccccc34)NC(=O)CCNC(=O)C/C=C/[C@@H]2C)cc1 | 58.4 | 96 | 12
9.3 |  | Cc1ccc(S(=O)(=O)n2cccc2[C@@H]2NC(=O)[C@H](Cc3c[nH]c4ccccc34)NC(=O)CCCCOC(=O)C/C=C/[C@@H]2C)cc1 | > 100 | 27 | 26
63.5 |  | C[C@H]1/C=C/CC(=O)OCCCCC(=O)N[C@@H](Cc2c[nH]c3ccccc23)C(=O)N[C@H]1c1ccccc1 | > 50 |  | 
55.1 |  | C[C@H]1/C=C/CC(=O)N[C@H](c2ccc(F)cc2)CC(=O)N[C@@H](Cc2c[nH]c3ccccc23)C(=O)N[C@H]1c1ccccc1 | 36.2 |  | 
26.5 |  | C[C@H]1/C=C/CC(=O)N[C@H](c2ccc(C(F)(F)F)cc2)CC(=O)N[C@@H](Cc2c[nH]c3ccccc23)C(=O)N[C@H]1c1ccccc1 | 58.5 | 67 | 12
 | Dose-dependent effect | Cc1ccc(S(=O)(=O)n2cccc2[C@@H]2NC(=O)[C@H](Cc3c[nH]c4ccccc34)NC(=O)C(Oc3ccccc3)CCOC(=O)C/C=C/[C@@H]2C)cc1 (stereo partly specified) |  |  | 
> 100 |  | C[C@H]1/C=C/CC(=O)N[C@H](c2ccc(Cl)cc2)CC(=O)N[C@@H](Cc2c[nH]c3ccccc23)C(=O)N[C@H]1c1ccccc1 | 22 |  | 
10.6 |  | Cc1ccc(S(=O)(=O)n2cccc2[C@@H]2NC(=O)[C@H](Cc3c[nH]c4ccccc34)NC(=O)CCCOC(=O)C/C=C/[C@@H]2C)cc1 | > 100 |  | 
29.2 |  | Cc1ccc(S(=O)(=O)n2cccc2[C@@H]2NC(=O)[C@H](Cc3c[nH]c4ccccc34)NC(=O)CCCNC(=O)C/C=C/[C@@H]2C)cc1 | 35 |  | 
